In ChEMBL document CHEMBL2434877, “Synthesis and SAR study of novel 3,3-diphenyl-1,3-dihydroindol-2-one derivatives as potent eIF2·GTP·Met-tRNAiMet ternary complex inhibitors” (Eur J Med Chem, 2013):
Activity calls are given as the source filed them. The calls are words filed in the database; no cut-off is given here.

Experiments:
[1] = Antiproliferative activity against human CRL2351 cells after 5 days by SRB assay; type: functional, cell-based; conditions: 120 h
Method in brief: (§1)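 Adherent cells plated, allowed to settle overnight, then exposed 5 days to 0.54–20 µM compound. Fixed in cold 10% TCA (4 °C, 1 h), stained with 0.4% SRB in 1% acetic acid for 1 h, dye solubilized in 10 mM Tris pH 10, A490 read. Time-zero plates used for %T/C. IC50 is the 50% growth-inhibition concentration, mean of 2 experiments each in triplicate.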

[2] = Antiproliferative activity against human CRL2813 cells after 5 days by SRB assay; type: functional, cell-based; conditions: CRL2813, 120 h; method in brief: as §1
Mus musculus [3] = species on record: Mus musculus; experiment: Inhibition of eIF2-GTP-Met-tRNAi (Met) in mouse KLN205 cells assessed as increase in CHOP mRNA expression by qRT-PCR analysis relative to DMSO-treated control; type: cell-based
Method in brief: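 CHOP mRNA measured by PCR in KLN-205 cells, triplicate in at least two independent runs. Transcript quantities normalized to 18S rRNA and expressed as fold over DMSO control.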

[4] = Antiproliferative activity against mouse KLN205 cells after 5 days by SRB assay; type: functional, cell-based; conditions: 120 h; method in brief: as §1
Mus musculus [5] = species on record: Mus musculus; experiment: Inhibition of eIF2-GTP-Met-tRNAi (Met) in mouse KLN205 cells assessed as increase in ATF-4 expression at 40 uM by dual luciferase reporter gene assay relative to control; type: cell-based
Method in brief: (§2)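 KLN-205 cells carry firefly luciferase fused to the ATF-4 5′UTR and renilla luciferase behind a uORF-free 5′UTR. Cells treated overnight with compound at 10, 20, 40 or 80 µM, then read with a glow-type dual luciferase kit. Firefly/renilla ratio corrected for the same ratio in DMSO wells on the same plate.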

MCF7 = experiment: Antitumor activity against human MCF7 cells xenografted in mouse assessed as regression in tumor size at 140 mg/kg, sc bid for 3 weeks relative to control; type: functional; conditions: route subcutaneous
Mus musculus [6] = species on record: Mus musculus; experiment: Inhibition of eIF2-GTP-Met-tRNAi (Met) in mouse KLN205 cells assessed as increase in ATF-4 expression at 10 to 80 uM by dual luciferase reporter gene assay; type: cell-based; method in brief: as §2
Mus musculus [7] = species on record: Mus musculus; experiment: Inhibition of eIF2-GTP-Met-tRNAi (Met) in mouse KLN205 cells assessed as increase in ATF-4 expression at 80 uM by dual luciferase reporter gene assay relative to control; type: cell-based; method in brief: as §2

Compound	IC50 [1] [µM]	IC50 [2] [µM]	fold change (FC) (Mus musculus [3])	IC50 [4] [µM]	fold change (FC) (Mus musculus [5])	Activity (MCF7) [%]	ATF-4 reporter expression relative to DMSO control (Mus musculus [6])	fold change (FC) (Mus musculus [7])
COc1ccc(C2(c3cc(C(C)(C)C)ccc3OCCN3CCOCC3)C(=O)Nc3ccc(OC(F)(F)F)cc32)cc1 (racemic)	2.9	1.9	3.49	9.3	5.11			
COc1ccc(C2(c3cc(C(C)(C)C)ccc3O)C(=O)Nc3ccccc32)cc1 (racemic)	2.65	2.75	4.09	15.7	5.6			
CC(C)(C)c1ccc(O)c(C2(c3ccccc3)C(=O)Nc3ccccc32)c1 (configuration not stated)	3.4	4.8	3.77	14.4	3.7	30		
CC(C)(C)c1ccc(OCC(=O)O)c(C2(c3ccccc3)C(=O)Nc3ccccc32)c1 (racemic)	> 20	> 20		> 20			inactive	
COc1ccc(C2(c3cc(C(C)(C)C)ccc3OCCN3CCOCC3)C(=O)Nc3ccccc32)cc1F (racemic)	2.5	2.7		3.4				
CC(C)(C)c1ccc(OCCN2CCOCC2)c(C2(c3ccccc3)C(=O)Nc3ccccc32)c1 (racemic)	3.35	2.4		6.8				
COc1ccc(C2(c3cc(C(C)(C)C)ccc3OCCN3CCOCC3)C(=O)Nc3ccccc32)cc1OC (racemic)	> 20	> 20		> 20				
COc1ccc(C2(c3cc(C(C)(C)C)ccc3O)C(=O)Nc3c2ccc(F)c3F)cc1 (racemic)	0.95	3		12.3			inactive	
CC(C)(C)c1ccc(O)c(C2(c3ccccc3)C(=O)Nc3ccc(I)cc32)c1 (racemic)	3.5	2.8	4.36	14.9	7.2			
COc1ccc(C2(c3cc(C(C)(C)C)ccc3O)C(=O)Nc3ccc(OC)cc32)cc1 (racemic)	2.9	11.1		14.3			inactive	
CC(C)(C)c1ccc(O)c(C2(c3ccccc3)C(=O)Nc3ccc(OC(F)(F)F)cc32)c1 (racemic)	2.5	1		8				
CN(C)CCOc1ccc(C(C)(C)C)cc1C1(c2ccccc2)C(=O)Nc2ccccc21 (racemic)	1.4	2.4		1.2				
CN(C)c1ccc(C2(c3cc(C(C)(C)C)ccc3OCCN3CCOCC3)C(=O)Nc3c2ccc(F)c3F)cc1 (racemic)	4	11		15.7				
CC(C)(C)c1ccc(O)c(C2(c3ccccc3)C(=O)Nc3ccc4ncsc4c32)c1 (racemic)	2.2	0.95		8			inactive	
CN(C)c1ccc(C2(c3cc(C(C)(C)C)ccc3OCCN3CCOCC3)C(=O)Nc3ccccc32)cc1 (racemic)	4.7	7.5	4.15	2.2	7.15			
CC(C)(C)c1ccc(O)c(C2(c3ccc(O)cc3)C(=O)Nc3ccccc32)c1 (configuration not stated)	2	4		17.3				
CC(C)(C)c1ccc(O)c(C2(c3ccc(CN4CCOCC4)cc3)C(=O)Nc3ccccc32)c1 (racemic)	7.3	7.8	4.68	17.3				12.4
CC(C)(C)c1ccc(O)c(C2(c3cccnc3)C(=O)Nc3ccccc32)c1 (racemic)	6.4	11.5		> 20				
Cc1cc(C2(c3cc(C(C)(C)C)ccc3O)C(=O)Nc3ccccc32)ccc1Cl (racemic)	2.9	2.9		4.3				
CC(C)(C)c1ccc(OCCN2CCNCC2)c(C2(c3ccccc3)C(=O)Nc3ccccc32)c1 (racemic)	0.9	12.8		1.2			inactive	
COc1ccc(C2(c3cc(C(C)(C)C)ccc3OCCN3CCOCC3)C(=O)Nc3ccccc32)cc1 (racemic)	2.65	2.4	7.1	4.3	6.3			
CN(C)c1ccc(C2(c3cc(C(C)(C)C)ccc3O)C(=O)Nc3ccccc32)cc1 (racemic)	2.3	11		10.9				
COC(=O)c1cccc2c1NC(=O)C2(c1ccc(OC)cc1)c1cc(C(C)(C)C)ccc1O (racemic)	3.4	12.2		> 20				
COc1ccc(C2(c3cc(C(C)(C)C)ccc3OCCN3CCOCC3)C(=O)Nc3ccc(I)cc32)cc1 (racemic)	6.1	2.6		12				
COC(=O)c1cccc2c1NC(=O)C2(c1ccc(OC)cc1)c1cc(C(C)(C)C)ccc1OCCN1CCOCC1 (racemic)	16.3	14.6		17			inactive	
COc1ccc(C2(c3cc(C(C)(C)C)ccc3OCCN3CCOCC3)C(=O)Nc3ccc(OC)cc32)cc1 (racemic)	4.5	2.9		2.75				
CC(C)(C)c1ccc(O)c(C2(c3ccc(O)cc3)C(=O)Nc3c2ccc(F)c3F)c1 (configuration not stated)	> 20	10.7	3.09	15.3	2.9			
CC(C)(C)c1ccc(O)c(C2(c3ccccc3)C(=O)Nc3ccc(-c4ccc(N5CCOCC5)nc4)cc32)c1 (configuration not stated)	1.8	2.5	20.8	13.3				15.6
C#CCOc1ccc(C(C)(C)C)cc1C1(c2ccccc2)C(=O)Nc2ccccc21 (racemic)	17.5	> 20		> 20				
